According to ChEMBL document CHEMBL1142570, “Aurantosides G, H, and I: three new tetramic acid glycosides from a Papua New Guinea Theonella swinhoei” (J Nat Prod, 2005):
Calls of active or inactive are those of the source.

How the values were obtained:
HCT-116 [1] = test: Cytotoxicity against human HCT 116 with null p53 mutant at 0.009 to 152 uM by MTT assay; format: functional
Procedure, shortened: (§1)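 HCT116 p53+/+ and p53-/- cells grown in McCoy's medium with 2 mM L-glutamine, 1 mM sodium pyruvate, penicillin/streptomycin and 10% FBS at 37 °C, 5% CO2. Seeded at 4 × 10^5 cells/well and left to attach for 24 h. Exposed to 0-78 µg/mL compound for 72 h. MTT added (final 0.25 mg/mL) for 3 h, formazan dissolved in DMSO, A570 read, IC50 by curve fitting.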

HCT-116 [2] = test: Cytotoxicity against human HCT 116 with wild type p53 at 0.009 to 152 uM by MTT assay; format: functional; procedure, shortened: as §1
HCT-116 [3] = test: Cytotoxicity against human HCT 116 with wild type p53 at 0.006 to 103 uM by MTT assay; format: functional; procedure, shortened: as §1
HCT-116 [4] = test: Cytotoxicity against human HCT 116 with null p53 mutant p53 at 0.008 to 124 uM by MTT assay; format: functional; procedure, shortened: as §1
HCT-116 [5] = test: Cytotoxicity against human HCT 116 with null p53 mutant at 0.006 to 103 uM by MTT assay; format: functional; procedure, shortened: as §1
[6] = tested on: Human immunodeficiency virus 1; test: Antiviral activity against HIV1 at 10 ug/ml; format: functional, organism-based
HCT-116 [7] = test: Cytotoxicity against human HCT 116 with wild type p53 at 0.008 to 124 uM by MTT assay; format: functional; procedure, shortened: as §1
[8] = tested on: Human immunodeficiency virus 1; test: Antiviral activity against HIV1 at 1 ug/ml; format: functional, organism-based

Measured: Activity

C/C(Cl)=C/C=C/C=C/C=C/C=C/C(O)=C1\C(=O)[C@H](CC(N)=O)N([C@@H]2OC[C@@H](O)[C@H](O)[C@H]2O)C1=O
inactive: all assays above

CO[C@@H]1[C@H](O[C@@H]2CO[C@@H](O[C@@H]3[C@@H](O)[C@H](O)CO[C@H]3N3C(=O)/C(=C(O)/C=C/C=C/C=C/C=C/C=C(/C)Cl)C(=O)[C@@H]3CC(N)=O)[C@@H](O)[C@@H]2O)O[C@H](C)[C@H]1O
inactive: all assays above

C/C(Cl)=C/C=C/C=C/C=C/C=C/C(O)=C1\C(=O)[C@H](CC(N)=O)N([C@@H]2OC[C@@H](O)[C@H](O)[C@H]2O[C@@H]2OC[C@@H](O)[C@@H](O)[C@@H]2O)C1=O
inactive: all assays above
